# Measurements from ChEMBL document CHEMBL4390648, “Chemical synthesis, crystal structure, versatile evaluation of their biological activities and molecular simulations of novel pyrithiobac derivatives” (Eur J Med Chem, 2019).
# Activity calls are given as the source filed them. The rule behind the calls is not given here.
# Columns and labels:
# Mythimna separata = test: Insecticidal activity against Mythimna separata assessed as larval mortality at 600 mg/l by leaf-dip method; format: functional
# Candida albicans [1] = test: Inhibition of Candida albicans AHAS catalytic subunit at 100 uM using pyruvate as substrate measured after 30 mins by colorimetric method relative to control
# How it was run: (§1)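 Colorimetric assay in 50 mM potassium phosphate pH 7.0 with 50 mM pyruvate, 1 mM thiamine diphosphate, 10 mM MgCl2 and 10 μM FAD. Incubated 30 min at 37 °C for plant AHAS and 30 °C for fungal AHAS. Acetolactate formed was then quantified.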
# Tobacco mosaic virus [2] = test: Antiviral activity against Tobacco mosaic virus inoculated in Nicotiana tabacum leaves assessed as passivation by measuring local lesion numbers at 500 mg/l pre-incubated with virus for 30 mins followed by inoculation and measured up to 4 days; format: functional
# How it was run: (§2)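 Passivation assay: TMV mixed with an equal volume of compound solution for 30 min, then rubbed onto the left half of N. tabacum L. leaves. The right half received virus mixed with solvent as control. Local lesions counted 3–4 days after inoculation. Compounds tested at 500 or 100 mg/L.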
# Candida albicans [3] = test: Antifungal activity against Candida albicans isolate 17 grown in YNB medium incubated for 24 hrs by microdilution method; format: functional; details: isolate 17, 24 h
# How it was run: (§3)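 C. albicans standard strain SC5314 and clinical isolates g5 and 17# tested by broth microdilution in YNB or RPMI 1640 medium. Plates incubated at 35 °C for up to 72 h, with visual readings taken at 24 h. MIC taken as the lowest concentration preventing visible growth.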
# Fusarium fujikuroi = test: Antifungal activity against Gibberella fujikuroi assessed as reduction in growth at 50 mg/l by mycelium growth rate method relative to control; format: functional
# How it was run: (§4)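 Mycelium growth rate method against S. sclerotiorum, P. capsici, P. piricola, R. cerealis, W. anthracnose and R. bakanae. Each compound tested at 50 mg/L, with chlorothalonil and PTB as controls. Relative inhibitory ratio (%) calculated from mycelial growth.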
# Arabidopsis thaliana [4] = test: Inhibition of Arabidopsis thaliana AHAS catalytic subunit using pyruvate as substrate at 10 uM measured after 30 mins by colorimetric method relative to control; how it was run: as §1
# Candida albicans [5] = test: Antifungal activity against Candida albicans SC5314 grown in YNB medium incubated for 24 hrs by microdilution method; format: functional; details: SC5314, 24 h; how it was run: as §3
# [6] = system: Brassica rapa subsp. oleifera; test: Herbicidal activity against Brassica campestris L assessed as inhibition of rape root growth at 10 mg/l root growth incubated for 48 hrs relative to control; format: functional
# How it was run: (§5)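 Rape seeds soaked in distilled water for 4 h, then placed on filter paper wetted with inhibitor solution, 15 seeds per 6-cm dish. Germinated in the dark at 28 °C for 48 h. Mean length of 10 roots per plate measured.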
# Sclerotinia sclerotiorum = test: Antifungal activity against Sclerotinia sclerotiorum assessed as reduction in growth at 50 mg/l by mycelium growth rate method relative to control; format: functional; how it was run: as §4
# Candida albicans [7] = test: Inhibition of Candida albicans AHAS catalytic subunit at 10 uM using pyruvate as substrate measured after 30 mins by colorimetric method relative to control; how it was run: as §1
# Colletotrichum = test: Antifungal activity against Colletotrichum (W. anthracnose) assessed as reduction in growth at 50 mg/l by mycelium growth rate method relative to control; format: functional; how it was run: as §4
# Tobacco mosaic virus [8] = test: Antiviral activity against Tobacco mosaic virus inoculated in Nicotiana tabacum leaves assessed as passivation by measuring local lesion numbers at 100 mg/l pre-incubated with virus for 30 mins followed by inoculation and measured up to 4 days; format: functional; how it was run: as §2
# [9] = system: Botryosphaeria berengeriana; test: Antifungal activity against Physalospora pyricola assessed as reduction in growth at 50 mg/l by mycelium growth rate method relative to control; format: functional; how it was run: as §4
# [10] = system: Brassica rapa subsp. oleifera; test: Herbicidal activity against Brassica campestris L assessed as inhibition of rape root growth at 100 mg/l root growth incubated for 48 hrs relative to control; format: functional; how it was run: as §5
# [11] = system: Severe acute respiratory syndrome-related coronavirus; test: Inhibition of SARS coronavirus M protease using AVLQSGFRKK as substrate at 20 uM by FRET assay relative to control
# How it was run: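 Purified SARS-CoV Mpro assayed by FRET. Protein, compound and substrate were preheated at 37 °C and oscillated. Fluorescence (ex 320/em 405 nm) was read every 5 s for 200 reads.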
# Arabidopsis thaliana [12] = test: Inhibition of Arabidopsis thaliana AHAS catalytic subunit using pyruvate as substrate at 100 uM measured after 30 mins by colorimetric method relative to control; how it was run: as §1
# Candida albicans [13] = test: Antifungal activity against Candida albicans isolate 17 grown in RPMI 1640 medium incubated for 24 hrs by microdilution method; format: functional; details: isolate 17, 24 h; how it was run: as §3
# Ceratobasidium cereale = test: Antifungal activity against Rhizoctonia cerealis assessed as reduction in growth at 50 mg/l by mycelium growth rate method relative to control; format: functional; how it was run: as §4
# Candida albicans [14] = test: Antifungal activity against Candida albicans isolate g5 grown in RPMI 1640 medium incubated for 24 hrs by microdilution method; format: functional; details: isolate g5, 24 h; how it was run: as §3
# Phytophthora capsici = test: Antifungal activity against Phytophthora capsici assessed as reduction in growth at 50 mg/l by mycelium growth rate method relative to control; format: functional; how it was run: as §4
# Candida albicans [15] = test: Antifungal activity against Candida albicans SC5314 grown in RPMI 1640 medium incubated for 24 hrs by microdilution method; format: functional; details: SC5314, 24 h; how it was run: as §3
# Candida albicans [16] = test: Antifungal activity against Candida albicans isolate g5 grown in YNB medium incubated for 24 hrs by microdilution method; format: functional; details: isolate g5, 24 h; how it was run: as §3
SMILES,mortality at 600 µg/mL (Mythimna separata) [%],inhibition (Candida albicans [1]) [%],inhibition at 500 µg/mL (Tobacco mosaic virus [2]) [%],MIC (Candida albicans [3]) [µg/mL],inhibition at 50 µg/mL (Fusarium fujikuroi) [%],inhibition (Arabidopsis thaliana [4]) [%],MIC (Candida albicans [5]) [µg/mL],inhibition (INH) [6] [%],inhibition at 50 µg/mL (Sclerotinia sclerotiorum) [%],inhibition (Candida albicans [7]) [%],inhibition at 50 µg/mL (Colletotrichum) [%],inhibition (Tobacco mosaic virus [8]),inhibition at 50 µg/mL [9] [%],inhibition (INH) [10] [%],inhibition [11] [%],inhibition (Arabidopsis thaliana [12]) [%],MIC (Candida albicans [13]) [µg/mL],inhibition at 50 µg/mL (Ceratobasidium cereale) [%],MIC (Candida albicans [14]) [µg/mL],inhibition at 50 µg/mL (Phytophthora capsici) [%],further results
COc1nc(OC)nc(Sc2ccc(C#N)cc2F)n1,0,85.4,0,6.25,27.3,42.9,6.25,41.8,13.9,55.7,23.8,inactive,54.7,54.2,49.7,63.3,100,58.3,100,16.7,MIC (Candida albicans [15]): 100 µg/mL; MIC (Candida albicans [16]): 12.5 µg/mL
COc1nc(OC)nc(Sc2ccc(F)cc2C(=O)O)n1,80,77.6,0,50,30.3,3.3,> 100,1.6,55.6,56.1,19,inactive,45.3,33.3,94.5,68.6,100,57.1,> 100,16.7,MIC (Candida albicans [15]): > 100 µg/mL; MIC (Candida albicans [16]): > 100 µg/mL
COc1nc(OC)nc(Sc2ccc(Cl)cc2C(=O)O)n1,40,68.8,0,> 100,0,5.5,> 100,0,61.1,39.3,16.7,inactive,40.6,24.2,24.2,59.6,> 100,52.4,> 100,8.3,MIC (Candida albicans [15]): > 100 µg/mL; MIC (Candida albicans [16]): > 100 µg/mL
COc1nc(OC)nc(Sc2ccc(C(=O)O)cc2Cl)n1,20,73,0,25,27.3,12.6,100,0,69.4,25.6,16.7,inactive,42.2,58.2,25.5,15.3,> 100,59.5,> 100,58.3,MIC (Candida albicans [15]): > 100 µg/mL; MIC (Candida albicans [16]): 100 µg/mL
COc1nc(OC)nc(Sc2cccc(F)c2C#N)n1,20,70.4,0,3.12,24.2,34.5,6.25,2.2,63.9,46.3,42.9,inactive,45.3,26.2,90.8,86.5,100,52.4,100,33.3,MIC (Candida albicans [15]): 100 µg/mL; MIC (Candida albicans [16]): 12.5 µg/mL
COc1cc(OC)nc(Sc2cc(C(F)(F)F)ccc2C#N)n1,65,26.1,35.8,> 100,45.5,18,> 100,12.3,11.1,7.9,26.2,inactive,28.1,66.1,29.9,91.6,> 100,70.2,> 100,66.7,MIC (Candida albicans [15]): > 100 µg/mL; MIC (Candida albicans [16]): > 100 µg/mL
COc1nc(OC)nc(Sc2ccc(Cl)cc2C#N)n1,0,79.9,0,> 100,33.3,44.9,> 100,0,27.8,52.1,23.8,inactive,71.9,16.6,85.1,71.3,> 100,45.2,> 100,16.7,MIC (Candida albicans [15]): > 100 µg/mL; MIC (Candida albicans [16]): > 100 µg/mL
COc1nc(OC)nc(Sc2ccc(Br)cc2C(=O)O)n1,45,96.7,0,> 100,6.1,12,> 100,5.2,66.7,59.3,23.8,inactive,59.4,55.1,48.8,19,> 100,58.3,> 100,33.3,MIC (Candida albicans [15]): > 100 µg/mL; MIC (Candida albicans [16]): > 100 µg/mL
COc1nc(OC)nc(Sc2ccc(C#N)cc2Cl)n1,30,73.6,29.6,> 100,42.4,43.2,> 100,28.4,36.1,65.4,33.3,inactive,60.9,60.3,12.8,89.6,> 100,54.8,> 100,8.3,MIC (Candida albicans [15]): > 100 µg/mL; MIC (Candida albicans [16]): > 100 µg/mL
COc1nc(OC)nc(Sc2ccc(C(=O)O)cc2F)n1,30,94.9,0,3.12,6.1,13.8,> 100,0,61.1,52.3,19,inactive,53.1,27.6,89.5,18.7,> 100,57.1,> 100,16.7,MIC (Candida albicans [15]): > 100 µg/mL; MIC (Candida albicans [16]): > 100 µg/mL
